Measurements taken from ChEMBL document CHEMBL4619797, “Antiglioma Activity of Aryl and Amido-Aryl Acetamidine Derivatives Targeting iNOS: Synthesis and Biological Evaluation” (ACS Med Chem Lett, 2020).
The source made the active and inactive calls. The rule behind the calls is not given here.

Experiments:
[1] = biological target: T1, Nitric oxide synthase 3 (Homo sapiens) (UniProt P29474); test: Inhibition of human eNOS at 10 uM using L-arginine as substrate preincubated for 15 mins followed by NADPH addition and measured after 20 mins by OPA/NAC reagent based HPLC-fluorimetric analysis relative to control
T1 sequence (whole entry): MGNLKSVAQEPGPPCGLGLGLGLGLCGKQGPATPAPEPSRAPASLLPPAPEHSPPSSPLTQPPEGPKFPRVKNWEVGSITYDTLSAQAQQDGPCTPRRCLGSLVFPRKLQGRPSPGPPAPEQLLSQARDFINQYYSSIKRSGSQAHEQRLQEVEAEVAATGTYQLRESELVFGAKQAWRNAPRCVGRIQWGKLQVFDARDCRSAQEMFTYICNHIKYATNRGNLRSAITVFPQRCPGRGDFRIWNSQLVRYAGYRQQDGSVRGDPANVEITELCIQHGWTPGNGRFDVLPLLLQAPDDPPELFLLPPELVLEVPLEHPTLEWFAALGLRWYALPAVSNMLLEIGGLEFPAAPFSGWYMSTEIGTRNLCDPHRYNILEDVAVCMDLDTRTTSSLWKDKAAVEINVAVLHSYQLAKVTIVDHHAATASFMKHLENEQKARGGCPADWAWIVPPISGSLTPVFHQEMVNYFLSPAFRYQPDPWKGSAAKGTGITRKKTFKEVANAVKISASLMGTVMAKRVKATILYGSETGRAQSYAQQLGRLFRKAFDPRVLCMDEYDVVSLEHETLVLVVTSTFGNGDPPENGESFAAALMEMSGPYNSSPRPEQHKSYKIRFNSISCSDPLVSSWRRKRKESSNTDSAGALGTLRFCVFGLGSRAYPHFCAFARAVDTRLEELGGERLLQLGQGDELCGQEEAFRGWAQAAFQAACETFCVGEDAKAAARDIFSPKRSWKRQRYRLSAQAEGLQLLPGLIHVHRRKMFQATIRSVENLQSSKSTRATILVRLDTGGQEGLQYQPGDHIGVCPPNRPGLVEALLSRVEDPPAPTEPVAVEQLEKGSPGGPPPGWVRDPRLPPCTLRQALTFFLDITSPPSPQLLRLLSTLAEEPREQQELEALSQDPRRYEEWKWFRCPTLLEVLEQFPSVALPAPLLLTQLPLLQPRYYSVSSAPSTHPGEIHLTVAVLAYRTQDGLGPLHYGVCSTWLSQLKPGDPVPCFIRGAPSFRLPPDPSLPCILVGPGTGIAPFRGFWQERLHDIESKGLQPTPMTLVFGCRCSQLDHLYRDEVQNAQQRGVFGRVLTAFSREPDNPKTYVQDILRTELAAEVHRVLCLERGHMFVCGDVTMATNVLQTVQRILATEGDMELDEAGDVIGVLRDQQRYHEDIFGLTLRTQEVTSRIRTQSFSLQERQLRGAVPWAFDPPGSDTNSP
In short: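 eNOS percent inhibition screened at 10 μM compound; mean ± SD of triplicate experiments.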

[2] = biological target: T2, Nitric oxide synthase, inducible (Homo sapiens, UniProt P35228); test: Inhibition of recombinant N-terminal His-tagged human iNOS expressed in Escherichia coli at 1 uM using L-arginine as substrate preincubated for 15 mins followed by NADPH addition and measured after 20 mins by OPA/NAC reagent based HPLC-fluorimetric analysis relative to control
T2 sequence (P35228 whole entry): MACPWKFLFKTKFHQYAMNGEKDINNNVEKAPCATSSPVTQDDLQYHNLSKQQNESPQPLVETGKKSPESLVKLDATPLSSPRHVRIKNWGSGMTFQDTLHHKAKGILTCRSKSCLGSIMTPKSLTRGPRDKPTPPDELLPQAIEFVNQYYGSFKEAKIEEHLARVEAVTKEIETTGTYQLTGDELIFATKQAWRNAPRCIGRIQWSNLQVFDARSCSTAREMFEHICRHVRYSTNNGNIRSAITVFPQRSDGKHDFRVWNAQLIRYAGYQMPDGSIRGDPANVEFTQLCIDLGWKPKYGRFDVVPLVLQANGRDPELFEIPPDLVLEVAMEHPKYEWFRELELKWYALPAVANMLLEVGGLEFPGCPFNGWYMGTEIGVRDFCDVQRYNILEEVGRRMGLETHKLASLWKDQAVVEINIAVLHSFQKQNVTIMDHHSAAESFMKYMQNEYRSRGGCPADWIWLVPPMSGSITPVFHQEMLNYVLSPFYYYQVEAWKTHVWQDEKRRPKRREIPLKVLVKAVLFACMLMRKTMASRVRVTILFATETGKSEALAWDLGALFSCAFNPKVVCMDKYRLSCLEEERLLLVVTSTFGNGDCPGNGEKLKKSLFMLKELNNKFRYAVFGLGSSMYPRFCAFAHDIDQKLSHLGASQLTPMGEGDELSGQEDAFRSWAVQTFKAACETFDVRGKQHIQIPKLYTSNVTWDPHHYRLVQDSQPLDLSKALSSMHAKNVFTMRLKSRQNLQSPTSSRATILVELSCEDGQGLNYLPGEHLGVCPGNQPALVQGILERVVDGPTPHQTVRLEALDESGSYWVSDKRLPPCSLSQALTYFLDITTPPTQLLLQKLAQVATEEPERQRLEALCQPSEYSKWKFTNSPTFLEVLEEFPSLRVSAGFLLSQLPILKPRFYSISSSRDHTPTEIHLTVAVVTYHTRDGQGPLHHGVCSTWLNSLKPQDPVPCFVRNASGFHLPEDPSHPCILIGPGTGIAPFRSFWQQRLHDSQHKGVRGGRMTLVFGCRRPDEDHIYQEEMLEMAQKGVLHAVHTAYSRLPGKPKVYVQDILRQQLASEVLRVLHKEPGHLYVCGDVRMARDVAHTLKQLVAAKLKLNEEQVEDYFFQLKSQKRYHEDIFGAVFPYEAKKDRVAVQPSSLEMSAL
In short: (§1)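 Primary screen: percent inhibition of iNOS and nNOS measured at 1 μM compound; mean ± SD of triplicate experiments.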

[3] = biological target: T3, Nitric oxide synthase 1 (Homo sapiens, UniProt P29475); test: Inhibition of recombinant human nNOS expressed in Escherichia coli at 1 uM using L-arginine as substrate preincubated for 15 mins followed by NADPH addition and measured after 20 mins by OPA/NAC reagent based HPLC-fluorimetric analysis relative to control; in short: as §1
T3 sequence (P29475 whole entry): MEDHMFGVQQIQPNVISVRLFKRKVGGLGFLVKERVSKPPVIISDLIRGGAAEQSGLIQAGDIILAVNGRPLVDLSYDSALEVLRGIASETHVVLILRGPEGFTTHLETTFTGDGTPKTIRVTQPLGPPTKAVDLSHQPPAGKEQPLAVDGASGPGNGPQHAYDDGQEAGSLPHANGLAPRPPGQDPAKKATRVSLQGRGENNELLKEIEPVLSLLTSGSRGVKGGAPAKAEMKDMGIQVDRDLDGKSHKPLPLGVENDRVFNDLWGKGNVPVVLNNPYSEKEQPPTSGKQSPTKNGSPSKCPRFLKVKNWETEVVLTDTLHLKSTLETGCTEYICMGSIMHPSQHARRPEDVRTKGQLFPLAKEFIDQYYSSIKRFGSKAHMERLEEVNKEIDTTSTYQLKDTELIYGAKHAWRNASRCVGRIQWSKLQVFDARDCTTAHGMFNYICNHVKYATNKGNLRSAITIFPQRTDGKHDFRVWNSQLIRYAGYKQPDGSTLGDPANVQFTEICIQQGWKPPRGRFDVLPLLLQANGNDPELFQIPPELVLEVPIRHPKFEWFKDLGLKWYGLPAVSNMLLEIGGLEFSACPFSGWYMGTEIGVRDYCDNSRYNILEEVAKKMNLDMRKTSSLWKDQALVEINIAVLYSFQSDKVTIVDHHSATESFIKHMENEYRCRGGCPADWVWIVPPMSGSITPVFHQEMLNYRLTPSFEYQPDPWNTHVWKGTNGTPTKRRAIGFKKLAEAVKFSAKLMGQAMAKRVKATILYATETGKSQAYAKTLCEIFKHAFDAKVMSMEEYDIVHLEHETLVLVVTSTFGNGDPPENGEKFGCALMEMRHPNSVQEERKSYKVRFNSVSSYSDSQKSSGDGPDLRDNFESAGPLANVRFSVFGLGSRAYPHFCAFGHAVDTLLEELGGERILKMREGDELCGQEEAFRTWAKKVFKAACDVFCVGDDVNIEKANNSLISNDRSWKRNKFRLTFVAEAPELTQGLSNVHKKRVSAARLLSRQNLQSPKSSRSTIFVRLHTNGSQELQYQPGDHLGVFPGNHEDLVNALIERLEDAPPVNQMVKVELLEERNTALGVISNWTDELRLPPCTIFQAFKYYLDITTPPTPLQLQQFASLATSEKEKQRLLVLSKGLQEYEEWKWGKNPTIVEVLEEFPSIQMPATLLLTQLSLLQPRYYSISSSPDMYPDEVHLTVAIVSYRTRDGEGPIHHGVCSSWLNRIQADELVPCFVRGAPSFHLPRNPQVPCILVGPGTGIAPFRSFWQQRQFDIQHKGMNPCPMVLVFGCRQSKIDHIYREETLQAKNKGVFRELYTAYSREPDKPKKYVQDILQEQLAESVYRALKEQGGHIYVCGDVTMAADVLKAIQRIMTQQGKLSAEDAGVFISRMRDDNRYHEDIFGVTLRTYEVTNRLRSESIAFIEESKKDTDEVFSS

[4] = tested on: C6; test: Antiproliferative activity against rat C6 cells assessed as inhibition of cell proliferation at 500 uM after 24 hrs by MTT assay; type: functional, cell-based
In short: (§2)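 C6 rat glioma cells exposed 24 h to increasing concentrations (0–1500 μM); metabolic activity by MTT, expressed as percent of untreated cultures (100%); means ± SD of three replicates.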

[5] = tested on: C6; test: Antiproliferative activity against rat C6 cells assessed as inhibition of cell proliferation at 500 uM after 24 hrs by MTT assay relative to control; type: functional; conditions: C6, 24 h; in short: as §2
[6] = biological target: T2, Nitric oxide synthase, inducible; test: Inhibition of recombinant N-terminal His-tagged human iNOS expressed in Escherichia coli using L-arginine as substrate preincubated for 15 mins followed by NADPH addition and measured after 20 mins by OPA/NAC reagent based HPLC-fluorimetric analysis
In short: (§3)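 IC50 against human iNOS, nNOS and eNOS from experiments in triplicate at seven different concentrations; mean ± SD reported.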

[7] = tested on: C6; test: Antiproliferative activity against rat C6 cells assessed as cell metabolic activity at 1000 uM after 24 hrs by MTT assay relative to control; type: functional; in short: as §2
[8] = Cytotoxicity against rat CTX/TNA2 cells assessed as reduction in cell metabolic activity at 1500 uM after 24 hrs by MTT assay; type: ADME, cell-based
In short: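 Rat astrocytes (CTX) exposed 24 h to increasing concentrations up to 1500 μM; metabolic activity by MTT, expressed as percent of untreated (0 μM) cultures set at 100%; means ± SD of three replicates.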

[9] = biological target: Nitric oxide sythases; iNOS & nNOS (Homo sapiens) (UniProt P29475+P35228); test: Selectivity index, ratio of IC50 for recombinant human nNOS expressed in Escherichia coli to IC50 for recombinant N-terminal His-tagged human iNOS expressed in Escherichia coli
Nitric oxide sythases; iNOS & nNOS (Homo sapiens), sequence (P29475 whole entry, looked up): as the sequence (P29475 whole entry) above
Nitric oxide sythases; iNOS & nNOS (Homo sapiens), sequence (P35228 whole entry, looked up): as the sequence (P35228 whole entry) above
In short: (§4)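 Ratio of IC50 values for human eNOS or nNOS to that for human iNOS, each IC50 from triplicate runs at seven concentrations.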

[10] = species: Homo sapiens; test: Selectivity index, ratio of IC50 for recombinant human eNOS to IC50 for recombinant N-terminal His-tagged human iNOS expressed in Escherichia coli; in short: as §4
[11] = tested on: C6; test: Antiproliferative activity against rat C6 cells assessed as reduction in cell metabolic activity after 24 hrs by MTT assay; type: functional, cell-based; in short: as §2
[12] = biological target: T4, Nitric oxide synthase 3 (Homo sapiens, UniProt P29474); test: Inhibition of human eNOS using L-argininge as substrate preincubated for 15 mins followed by NADPH addition and measured after 20 mins by OPA/NAC reagent based HPLC analysis; in short: as §3
T4 sequence (P29474 whole entry): T1 sequence (whole entry)

[13] = tested on: C6; test: Antiproliferative activity against rat C6 cells assessed as LDH release at 250 uM after 24 hrs by CytoTox 96 Non-Radioactive assay (reference value: 13.49%); type: functional
[14] = tested on: C6; test: Antiproliferative activity against rat C6 cells assessed as cell metabolic activity at 750 uM after 24 hrs by MTT assay relative to control; type: functional; in short: as §2
[15] = tested on: C6; test: Antiproliferative activity against rat C6 cells assessed as cell metabolic activity at 1500 uM after 24 hrs by MTT assay relative to control; type: functional; in short: as §2
[16] = biological target: T3, Nitric oxide synthase 1; test: Inhibition of recombinant human nNOS expressed in Escherichia coli using L-arginine as substrate preincubated for 15 mins followed by NADPH addition and measured after 20 mins by OPA/NAC reagent based HPLC-fluorimetric analysis; in short: as §3
[17] = tested on: C6; test: Antiproliferative activity against rat C6 cells assessed as cell metabolic activity at 50 uM after 24 hrs by MTT assay relative to control; type: functional; in short: as §2
[18] = tested on: C6; test: Antiproliferative activity against rat C6 cells assessed as increase in LDH release after 24 hrs by CytoTox 96 Non-Radioactive assay; type: functional, cell-based
[19] = tested on: C6; test: Antiproliferative activity against rat C6 cells assessed as LDH release at 500 to 1000 uM after 24 hrs by CytoTox 96 Non-Radioactive assay (reference value: 13.49%); type: functional

Row | Compound | inhibition [1] [%] | inhibition [2] [%] | inhibition [3] [%] | also measured
1 | CC(=N)Nc1nc(-c2ccccc2)cs1 | 14 | 100 | 2 | 
2 | CC(=N)NCc1cccc(CN)c1 |  |  |  | Activity [4]: inactive
3 | CC(=N)Nc1ccc(C(=O)Nc2nccs2)cc1 | 0 | 84 | 96 | 
4 | Cn1nnc2c(C(N)=O)ncn2c1=O [TEMOZOLOMIDE] |  |  |  | inhibition at 500 µM [5]: 12%
5 | CC(=N)NCc1ccc(F)cc1 | 5 | 93 | 0 | 
6 | CC(=N)NCc1ccc(C(=O)Nc2nccs2)cc1 | 0 | 100 | 0 | 
7 | CC(=N)Nc1ccc(F)cc1 | 0 | 85 | 10 | 
8 | CC(=N)NCc1cccc(CNC(=O)CCC(=O)O)c1 |  |  |  | IC50 [6]: 428 nM
9 | CC(=N)NCc1ccc(C(=O)O)cc1 | 4 | 70 | 0 | 
10 | CC(=N)NCc1cccc(CNC(=O)C2CCCN2)c1 (stereo not drawn) |  |  |  | Activity [4]: inactive
11 | CC(=N)Nc1ccc(S(=O)(=O)Nc2nccs2)cc1 | 3 | 81 | 47 | 
12 | CC(N)C(=O)Cc1cn[nH]c1 (stereo not drawn) |  |  |  | IC50 [6]: 681 nM
13 | CC(=N)Nc1nc(-c2ccc(Cl)cc2)cs1 | 4 | 100 | 13 | 
14 | CC(=N)NCc1ccc(C(=O)Nc2ccc(F)cc2)cc1 | 0 | 87 | 97 | 
15 | Br.CC(=N)Nc1ccc(C(=O)Nc2ccc(F)cc2)cc1 | 0 | 100 | 0 | Activity [7]: 65.22%; Activity [8]: Toxic; Ratio IC50 [9]: 563; Ratio IC50 [10]: > 900; Activity [11]: Dose-dependent effect; IC50 [12]: > 10000 nM; Activity [13]: 22.48%; Activity [14]: 64.86%; Activity [15]: 64.42%; IC50 [16]: 6200 nM; Activity [17]: 86.45%; IC50 [6]: 11 nM; Activity [18]: Dose-dependent effect; Activity [19]: 27%; inhibition at 500 µM [5]: 31%
16 | CC(=N)Nc1ccc(C(=O)O)cc1 | 62 | 86 | 14 | 
